Reference: ChEMBL document CHEMBL4651341, “The discovery of a novel series of compounds with single-dose efficacy against juvenile and adult Schistosoma species” (PLoS Negl Trop Dis, 2021)
pEC50: −log10 of the molar value.

Assays:
Schistosoma mansoni [1] = assay: Concentration required to kill 50% of 21 day old worms 5 days after drug treatment.; format: functional, organism-based; conditions: Puerto Rican, 120 h
Outline: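 Juvenile S. mansoni (Puerto Rican strain) were perfused from CD1 mice 3 weeks post-infection and washed. They were cultured 6–8 per well in 200 µL DMEM with 2 mM glutamine, penicillin/streptomycin and 10% FCS at 37 °C, 5% CO2. Viability of individual worms was scored on day 5 after dosing (120 h).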

Schistosoma mansoni [2] = assay: Concentration required to kill 50% of 42 day old worms 5 days after drug treatment.; format: functional, organism-based; conditions: Puerto Rican, 120 h
Outline: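 Adult S. mansoni were perfused from CD1 mice 6 weeks post-infection and washed. They were cultured 3 pairs per well in 1 mL DMEM with 2 mM glutamine, penicillin/streptomycin and 10% FCS […] at 37 °C, 5% CO2. Viability of individual worms was scored on day 5 (120 h).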

[3] = Mean plasma concentration at 4h in Swiss albino male mice at […] per compound (administered orally in a mixture of 5 compounds to 3 mice) assessed by LCMS/MS.; format: ADME, organism-based; conditions: mouse, po
[4] = Mean volume of distribution at steady state in Swiss albino male mice at 1 mg/kg per compound (administered iv in a mixture of 5 compounds to 3 mice) assessed by LCMS/MS.; format: ADME, organism-based; conditions: mouse, in vivo, read-out: Volume
Outline: (§1)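 Male Swiss albino mice (~30 g), 3 per experiment, mostly dosed as mixtures of 5 compounds iv via the lateral tail vein. Vehicle: 10% DMSO/90% 50 mM Na2HPO4 with 0.5% Tween-80. Plasma stored at −20 °C and quantified by LC-MS after acetonitrile precipitation.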

[5] = Mean time to peak plasma concentration in Swiss albino male mice at […] per compound (administered orally in a mixture of 5 compounds to 3 mice) assessed by LCMS/MS.; format: ADME, organism-based; conditions: mouse, po
[6] = Mean AUC inf in Swiss albino male mice at 1 mg/kg per compound (administered iv in a mixture of 5 compounds to 3 mice) assessed by LCMS/MS.; format: ADME, organism-based; conditions: male, Swiss albino, mouse, in vivo
Outline: as §1, with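 “Tween-80. Blood sampled at 5, 15, 30 min and 1, 2, 4, 8, 24 h.” for “Tween-80.”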

[7] = Mean oral bioavailability in Swiss albino male mice at […] per compound (administered in a mixture of 5 compounds to 3 mice) assessed by LCMS/MS.; also: dose 2.5 mg/kg; format: ADME, organism-based; conditions: male, Swiss albino, mouse, in vivo, read-out: Bioavailability
[8] = Mean observed clearance in Swiss albino male mice at 1 mg/kg per compound (administered iv in a mixture of 5 compounds to 3 mice) assessed by LCMS/MS.; format: ADME, organism-based; conditions: male, Swiss albino, mouse, in vivo, read-out: Clearance (converted)
Outline: as §1, with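 “Tween-80. Blood sampled at 5, 15, 30 min and 1, 2, 4, 8, 24 h.” for “Tween-80.”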

[9] = Concentration required to kill 50% HepG2 cells as detected by MTT staining; format: toxicity, cell-based; conditions: homo sapiens, read-out: TC50 (the source's name)
[10] = Mean half-life in Swiss albino male mice at 1 mg/kg per compound (administered iv in a mixture of 5 compounds to 3 mice) assessed by LCMS/MS.; format: ADME, organism-based; conditions: mouse, in vivo; outline: as §1
[11] = Mean plasma concentration at 24h in Swiss albino male mice at […] per compound (administered orally in a mixture of 5 compounds to 3 mice) assessed by LCMS/MS.; format: ADME, organism-based; conditions: mouse, po

SMILES	pEC50 (Schistosoma mansoni [1])	further results
CC(C)c1nc2cnc(-c3ccc(F)c(C(F)(F)F)c3)cn2c1-c1ccc2[nH]cnc2c1F	6.18	pEC50 (Schistosoma mansoni [2]): 6.04
Cc1nc2cnc(-c3ccc(F)c(S(F)(F)(F)(F)F)c3)cn2c1-c1ccc2[nH]ncc2c1F	7.11	pEC50 (Schistosoma mansoni [2]): 7.58
COc1cc(O)ccc1-c1c(C(C)C)nc2cnc(-c3cccc(C(F)(F)F)c3)cn12	5.98	pEC50 (Schistosoma mansoni [2]): 6.04
Cc1nc2cnc(-c3cccc(C(F)(F)F)c3)cn2c1-c1ccc(O)cc1	5.85	pEC50 (Schistosoma mansoni [2]): > 6.21
Fc1ccc(-c2cn3c(-c4ccc5[nH]ncc5c4F)c(C(F)(F)F)nc3cn2)cc1C1CC1	7.71	concentration at 4 h [3]: 131 ng/mL; Vd [4]: 4.45 L/kg; Tmax [5]: 40.2 min; AUC(0-inf) [6]: 270 ng·h/mL; bioavailability [7]: 135%; clearance [8]: 31.5 mL/min/kg; pEC50 (Schistosoma mansoni [2]): 7.92; CC50 [9]: 10500 nM; half-life [10]: 169 min; concentration at 24 h [11]: 6.53 ng/mL
Fc1ccc(-c2cn3c(-c4ccc5[nH]ncc5c4F)c(C(F)(F)F)nc3cn2)cc1Br	7.46	pEC50 (Schistosoma mansoni [2]): 7.32
CC(C)c1nc2cnc(-c3cccc(Br)c3)cn2c1-c1ccc2[nH]ncc2c1F	7.58	pEC50 (Schistosoma mansoni [2]): 7.44
CC(C)c1cc(-c2cn3c(-c4ccc5[nH]ncc5c4F)c(C(F)(F)F)nc3cn2)ccn1	7.04	pEC50 (Schistosoma mansoni [2]): 7.43; CC50 [9]: 9530 nM
CC(C)Oc1cccc(-c2cn3c(-c4ccc(O)cc4)cnc3cn2)c1	5.27	pEC50 (Schistosoma mansoni [2]): 5.35
CS(=O)(=O)c1ccc(-c2cnc3ccc(-c4cccc(S(C)(=O)=O)c4)nn23)cc1	4.60	CC50 [9]: 11900 nM
Cc1c(-c2c(C(F)(F)F)nc3cnc(-c4ccc(F)c(C(F)(F)F)c4)cn23)ccc2[nH]ncc12	6.12	concentration at 4 h [3]: 250 ng/mL; Vd [4]: 7.87 L/kg; Tmax [5]: 40 min; AUC(0-inf) [6]: 2000 ng·h/mL; bioavailability [7]: 65.2%; clearance [8]: 4.3 mL/min/kg; half-life [10]: 1420 min; concentration at 24 h [11]: 98.1 ng/mL
CC(C)c1nc2cnc(-c3ccc(F)c(C(F)(F)F)c3)cn2c1-c1c(F)ccc(O)c1F	6.49	pEC50 (Schistosoma mansoni [2]): 6.34
CC(C)c1nn2cnc(-c3ccc(F)c(C(F)(F)F)c3)cc2c1-c1ccc2[nH]ncc2c1F	–	concentration at 4 h [3]: 332 ng/mL; Tmax [5]: 120 min
Oc1cc(F)c(-c2c(CC(F)(F)F)nc3cnc(-c4ccc(F)c(C(F)(F)F)c4)cn23)c(F)c1	6.86	pEC50 (Schistosoma mansoni [2]): 7.10
Fc1ccc(-c2cn3c(-c4ccc5[nH]ncc5c4F)c(C4CC4)nc3cn2)cc1C(F)(F)C(F)(F)F	7.43	pEC50 (Schistosoma mansoni [2]): 7.63
Oc1ccc(-c2cnc3cnc(C4=COCCC4)cn23)cc1	< 4.60	Tmax [5]: 0.6 min; AUC(0-inf) [6]: 52.2 ng·h/mL; bioavailability [7]: 0.01%; clearance [8]: 177 mL/min/kg
COc1cc(-c2c(C)nc3cnc(-c4cccc(C(F)(F)F)c4)cn23)ccc1O	5.90	pEC50 (Schistosoma mansoni [2]): > 6.19
CC(C)c1cc(-c2cn3c(-c4c(F)cc(O)cc4F)c(C4CC4)nc3cn2)ccc1F	8.28	pEC50 (Schistosoma mansoni [2]): 8.35
Oc1ccc(-c2cnc3cnc(C4=CCOCC4)cn23)cc1	< 4.60	–
COc1ccc(-c2nnc3ccc(-c4cnc5[nH]ncc5c4)cn23)cc1OC	< 4.60	–

SMILES	pEC50 (Schistosoma mansoni [1])	further results
CC(=O)c1cccc(-c2cn3c(-c4ccc(O)cc4)cnc3cn2)c1	< 4.60	–
COc1cc(-c2nnc3ccc(-c4cccc(C(C)C)c4)cn23)ccn1	< 4.60	–
NC(=O)Cc1cccc(-c2cn3c(-c4ccc(O)cc4)cnc3cn2)c1	< 4.60	–
CC(C)Oc1cccc(-c2cn3c(-c4cccc(CO)c4)cnc3cn2)c1	< 4.60	–
CC(C)Oc1cccc(-c2ccc3nnc(-c4ccc(F)cc4)n3c2)c1	< 4.60	–
COc1cccc(-c2ccc3nnc(-c4ccc(OC)c(OC)c4)n3c2)n1	< 4.60	–
COc1ncc(-c2cnc3cnc(-c4cccc(OC(C)C)c4)cn23)cn1	< 4.60	–
COc1ccc(-c2cnc3cnc(-c4cccc(S(=O)(=O)N5CCOCC5)c4)cn23)cc1	< 4.60	–
COc1cccc(-c2cn3c(-c4ccc5c(c4)CCO5)cnc3cn2)c1	< 4.60	–
CC(=O)c1ccc(F)c(-c2cn3c(-c4ccc(O)cc4)cnc3cn2)c1	< 4.60	–
CC(C)c1cccc(-c2ccc3nnc(-c4cccc(CO)c4)n3c2)c1	< 4.60	–
Cn1cncc1-c1cn2c(-c3ccc(O)cc3)cnc2cn1	< 4.60	–
COc1ccc(-c2nnc3ccc(-c4ccc5cn[nH]c5c4)cn23)cc1OC	< 4.60	–
COc1cccc(-c2cnc3cnc(-c4cccc(OC(C)C)c4)cn23)n1	< 4.60	–
COc1ccc(-c2nnc3ccc(-c4cccc(OC(C)C)c4)cn23)cc1OC	< 4.60	–
CC(C)c1cccc(-c2ccc3nnc(-c4cnc5[nH]ncc5c4)n3c2)c1	< 4.60	–
COc1c(O)cccc1-c1c(C(C)C)nc2cnc(-c3cccc(C(F)(F)F)c3)cn12	5.88	pEC50 (Schistosoma mansoni [2]): 5.75
CC(C)Oc1cccc(-c2cn3c(-c4cn[nH]c4)cnc3cn2)c1	< 4.60	–
COc1ccc(-c2nnc3ccc(-c4cccc(Cl)c4)cn23)cc1OC	< 4.60	–
C#CCOc1cc(-c2cn3c(-c4ccc5[nH]ncc5c4F)c(C(F)(F)F)nc3cn2)ccc1F	7.68	pEC50 (Schistosoma mansoni [2]): 7.98

SMILES	pEC50 (Schistosoma mansoni [1])	further results
CC(C)Oc1cccc(-c2cn3c(-c4ccc(S(N)(=O)=O)cc4)cnc3cn2)c1	4.60	–
CC(C)Oc1cccc(-c2cn3c(-c4ccc(CO)cc4)cnc3cn2)c1	4.60	–
COc1ccc(-c2nnc3ccc(-c4cccc(OC(C)C)c4)cn23)cc1F	4.60	–
CS(=O)(=O)c1cncc(-c2cn3c(-c4ccc(O)cc4)cnc3cn2)c1	< 4.60	–
Oc1ccc(-c2cnc3cnc(-c4ccnc(C(F)(F)F)c4)cn23)cc1	< 4.60	–
CC(C)c1cccc(-c2ccc3nnc(-c4ccc5[nH]ncc5c4)n3c2)c1	< 4.60	–
CC(C)Oc1cccc(-c2cn3c(-c4ccc5[nH]ncc5c4F)c(C(F)(F)F)nc3cn2)c1	7.58	pEC50 (Schistosoma mansoni [2]): 7.76; CC50 [9]: 13200 nM
Cc1nnc2ccc(-c3cccc(C(C)C)c3)cn12	< 4.60	–
COc1ccc(-c2nnc3ccc(-c4cccc(C(C)C)c4)cn23)cc1O	5.01	–
COc1ccc(-c2nnc3ccc(-c4ccnc(C(F)(F)F)c4)cn23)cc1OC	< 4.60	–
CC(C)Oc1cccc(-c2ccc3nnc(-c4ccc5c(c4)ncn5C)n3c2)c1	4.60	–
COc1ccc(-c2nnc3ccc(-c4ccc5c(c4)OCCO5)cn23)cc1OC	< 4.60	–
CNC(=O)c1cccc(-c2ccc3nnc(-c4ccc(OC)c(OC)c4)n3c2)c1	< 4.60	–
CC(C)c1cccc(-c2ccc3nnc(-c4ccc(CO)cc4)n3c2)c1	< 4.60	–
CN(C)Cc1cccc(-c2cn3c(-c4ccc(O)cc4)cnc3cn2)c1	4.61	–
COc1ccc(-c2nnc3ccc(-c4ccccn4)cn23)cc1OC	< 4.60	–
Cc1c(-c2cn3c(-c4ccc(O)cc4)cnc3cn2)cnn1C	< 4.60	–
CC(C)c1cccc(-c2ccc3nnc(-c4ccnn4C)n3c2)c1	< 4.60	–
COc1ccc(-c2cnc3cnc(-c4cnn(CCN5CCOCC5)c4)cn23)c(C)c1	< 4.60	–
Cc1noc(C)c1-c1cn2c(-c3ccc(O)cc3)cnc2cn1	< 4.60	Vd [4]: 0.493 L/kg; Tmax [5]: 0.6 min; AUC(0-inf) [6]: 61.2 ng·h/mL; bioavailability [7]: 0.01%; clearance [8]: 140 mL/min/kg; half-life [10]: 3.65 min
